The text below walks through data of publication PMC2606940 (The Journal of General Physiology, 2009).

Holding throughout (assay type): cell-based
In assay [1] the target is T1, CLC-0 E166K mutant (Torpedo marmorata, UniProt P21564, C212S/E166K).
T1 sequence (P21564 1-805 E166K/C212S): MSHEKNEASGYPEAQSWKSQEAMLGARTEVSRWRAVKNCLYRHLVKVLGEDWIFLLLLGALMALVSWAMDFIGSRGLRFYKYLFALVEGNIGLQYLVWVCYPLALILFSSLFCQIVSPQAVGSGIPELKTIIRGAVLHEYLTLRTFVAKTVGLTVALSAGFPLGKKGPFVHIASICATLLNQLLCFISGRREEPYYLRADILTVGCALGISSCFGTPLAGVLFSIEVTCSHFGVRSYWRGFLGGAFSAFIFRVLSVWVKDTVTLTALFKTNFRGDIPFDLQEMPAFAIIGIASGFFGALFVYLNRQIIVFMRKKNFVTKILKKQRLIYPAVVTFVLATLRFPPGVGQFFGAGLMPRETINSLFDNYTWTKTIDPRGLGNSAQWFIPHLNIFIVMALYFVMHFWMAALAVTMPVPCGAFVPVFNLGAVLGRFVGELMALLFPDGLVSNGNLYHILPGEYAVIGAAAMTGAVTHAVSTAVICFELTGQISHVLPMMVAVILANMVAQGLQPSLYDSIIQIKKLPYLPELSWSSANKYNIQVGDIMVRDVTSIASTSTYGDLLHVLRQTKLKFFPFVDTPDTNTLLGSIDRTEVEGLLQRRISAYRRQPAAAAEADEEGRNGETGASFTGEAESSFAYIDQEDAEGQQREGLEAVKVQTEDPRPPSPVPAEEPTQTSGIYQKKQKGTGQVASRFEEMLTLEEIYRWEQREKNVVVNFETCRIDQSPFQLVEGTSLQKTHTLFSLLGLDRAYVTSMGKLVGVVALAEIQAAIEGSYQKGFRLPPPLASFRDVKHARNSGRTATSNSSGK
As to conditions: for IC50: read-out: Apparent affinity (K1/2). In short, it runs like this:
(§1)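 CLC-0 mutants in the C212S background were transfected into HEK293 cells with lipofectamine and recorded 1–3 d later as excised inside-out patches. Both sides held 130 mM NaCl, 5 mM MgCl2, 10 mM HEPES and 1 mM EGTA, pH 7.4. CPA was perfused continuously onto the cytoplasmic face. Steady-state current over the last 10 ms was normalized to bracketing blocker-free controls and fitted to a Langmuir function for K1/2. Values are mean ± SEM of ~4–6 patches.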

Assay [2] concerns the target T2, CLC-0 E166L mutant (Torpedo marmorata, UniProt P21564, C212S/E166L).
T2 sequence (P21564 1-805 E166L/C212S): T1 sequence (P21564 1-805 E166K/C212S) with K166L
As to conditions: for IC50: read-out: Apparent affinity (K1/2). In short, it runs like this:
as §1

The target in assay [3] is T3, CLC-0 E166G mutant (Torpedo marmorata, UniProt P21564, C212S/E166G).
T3 sequence (P21564 1-805 E166G/C212S): T1 sequence (P21564 1-805 E166K/C212S) with K166G
The following applies: read-out: Apparent affinity (K1/2). The essentials:
as §1

The structures appear in SMILES notation. Residue numbers refer to the chain shown, from its start. Where two headings read alike, the source gives them in different places.

With `O=C(O)COc1ccc(Cl)cc1` [CPA, p-chlorophenoxy acetate], the block of current in assay [1] (0.3 mM CPA, −160 mV) is ~10%; in assay [2] (0.3 mM CPA, −160 mV), ~60%. For the same compound, the IC50 stood at 21300 ± 900 µM in assay [1] (−80 mV); 15600 ± 700 µM in assay [1] (−100 mV); 11300 ± 500 µM in assay [1] (−120 mV); 7990 ± 350 µM in assay [1] (−140 mV); 5620 ± 270 µM in assay [1] (−160 mV); 4640 ± 190 µM in assay [2] (−40 mV). Also, the IC50 came out at 2610 ± 80 µM in assay [2] (−60 mV); 1460 ± 30 µM in assay [2] (−80 mV); 800 ± 20 µM in assay [2] (−100 mV); 470 ± 10 µM in assay [2] (−120 mV); 280 ± 10 µM in assay [2] (−140 mV); 180 ± 10 µM in assay [2] (−160 mV). The IC50 worked out at 300 ± 20 µM in assay [3] (−40 mV); 180 ± 10 µM in assay [3] (−60 mV); 140 ± 10 µM in assay [3] (−80 mV); 150 ± 10 µM in assay [3] (−100 mV); 180 ± 20 µM in assay [3] (−120 mV); 240 ± 30 µM in assay [3] (−140 mV). In addition, the IC50 in assay [3] (−160 mV) was 320 ± 30 µM.

For `CCCCCCCC(=O)O` [octanoate], the IC50 in assay [1] (−80 mV) is 29200 ± 530 µM; in assay [1] (−100 mV), 21600 ± 540 µM; in assay [1] (−120 mV), 15400 ± 500 µM; in assay [1] (−140 mV), 10600 ± 450 µM; in assay [1] (−160 mV) it was 7240 ± 330 µM; in assay [2] (−40 mV), 342 ± 53 µM. Also, the IC50 was found to be 192 ± 22 µM in assay [2] (−60 mV); 106 ± 10 µM in assay [2] (−80 mV); 57 ± 5 µM in assay [2] (−100 mV); 32 ± 3 µM in assay [2] (−120 mV); 18 ± 2 µM in assay [2] (−140 mV); 11 ± 1 µM in assay [2] (−160 mV). Moreover, the IC50 was 225 ± 13 µM in assay [3] (−40 mV); 127 ± 8 µM in assay [3] (−60 mV); 85 ± 6 µM in assay [3] (−80 mV); 75 ± 6 µM in assay [3] (−100 mV); 82 ± 8 µM in assay [3] (−120 mV); 115 ± 14 µM in assay [3] (−140 mV). In addition, the IC50 in assay [3] (−160 mV) was found to be 175 ± 19 µM.
